{
  "source": "paper PMC8414988",
  "about": "(Pediatric blood & cancer, 2021)",
  "key": {"[1]": {"tested_on": "progressive or refractory brain tumors", "assay": "Tumor response assessment", "type": "in vivo, human", "summary_of_the_method": "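Oral once-daily dosing, 21 of 28 days, for up to 26 courses. Response by bi-dimensional MR measurement. CR: all enhancing tumor gone. PR: ≥50% reduction. Both held ≥8 weeks on stable or decreasing corticosteroids. PD: >25% increase from smallest measurement, new lesion, or neurologic worsening. Patients receiving ≥1 dose evaluable.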"}, "[2]": {"assay": "Plasma pharmacokinetics, non-compartmental analysis", "type": "in vivo, human", "conditions": "for AUC(0-t) / Cmax / half-life: human, plasma, po"}, "[3]": {"assay": "Exposure-toxicity associations", "type": "in vivo, human", "conditions": "course 1"}, "[4]": {"conditions": "human, in vivo, 28 days"}, "[5]": {"conditions": "daily, 21 days followed by 7-day rest, adults; cited from earlier work"}},
  "data": [
    {"compound": "CC(=O)c1c(C)c2cnc(Nc3ccc(N4CCNCC4)cn3)nc2n(C2CCCC2)c1=O", "note": "[palbociclib]", "values": [
      {"measurement": "objective response", "setting": "[1]; Stratum I and II", "value": "No patients on either stratum had an objective response"},
      {"measurement": "time on treatment", "setting": "[1]; Stratum II, 3 subjects (2 at 50 mg/m^2 and 1 at 75 mg/m^2)", "value": 4, "unit": "courses"},
      {"measurement": "time on treatment", "setting": "[1]; one patient with GBM, 75 mg/m^2", "value": 6, "unit": "courses"},
      {"measurement": "time on treatment", "setting": "[1]; one patient with anaplastic ependymoma, Stratum I, 75 mg/m^2", "value": 18, "unit": "courses"},
      {"measurement": "Cmax (mean ± SD)", "setting": "[2]; 50 mg/m^2 oral, Day 1 (single dose), N=7", "value": "69.3 ± 43.7", "unit": "ng/mL"},
      {"measurement": "AUC0-Tlast (mean ± SD)", "setting": "[2]; 75 mg/m^2 oral, Day 21 (repeated doses), N=17", "value": "2219 ± 1086", "unit": "ng·h/mL"},
      {"measurement": "AUC(0-t)", "setting": "[2]; 50 mg/m2, AUC0-Tlast (median (range)), 50 mg/m^2 oral, Day 1 (single dose), N=7", "value": 1160, "unit": "ng·h/mL"},
      {"measurement": "AUC(0-t)", "setting": "[2]; 50 mg/m2, AUC0-Tlast (median (range)), 50 mg/m^2 oral, Day 21 (repeated doses), N=6", "value": 1230, "unit": "ng·h/mL"},
      {"measurement": "Cmax", "setting": "[2]; 50 mg/m2, Cmax (median (range)), 50 mg/m^2 oral, Day 1 (single dose), N=7", "value": 54.9, "unit": "ng/mL"},
      {"measurement": "Cmax", "setting": "[2]; 50 mg/m2, Cmax (median (range)), 50 mg/m^2 oral, Day 21 (repeated doses), N=6", "value": 77.2, "unit": "ng/mL"},
      {"measurement": "half-life", "setting": "[2]; 50 mg/m2, Half-life (median (range)), 50 mg/m^2 oral, Day 1 (single dose), N=7", "value": 13, "unit": "h"},
      {"measurement": "half-life", "setting": "[2]; 50 mg/m2, Half-life (median (range)), 50 mg/m^2 oral, Day 21 (repeated doses), N=6", "value": 17.4, "unit": "h"},
      {"measurement": "AUC(0-t)", "setting": "[2]; 75 mg/m2, AUC0-Tlast (median (range)), 75 mg/m^2 oral, Day 1 (single dose), N=21", "value": 1830, "unit": "ng·h/mL"},
      {"measurement": "AUC(0-t)", "setting": "[2]; 75 mg/m2, AUC0-Tlast (median (range)), 75 mg/m^2 oral, Day 21 (repeated doses), N=17", "value": 2270, "unit": "ng·h/mL"},
      {"measurement": "Cmax", "setting": "[2]; 75 mg/m2, Cmax (median (range)), 75 mg/m^2 oral, Day 1 (single dose), N=21", "value": 94, "unit": "ng/mL"},
      {"measurement": "half-life", "setting": "[2]; 75 mg/m2, Half-life (median (range)), 75 mg/m^2 oral, Day 1 (single dose), N=21", "value": 13.3, "unit": "h"},
      {"measurement": "half-life", "setting": "[2]; 75 mg/m2, Half-life (median (range)), 75 mg/m^2 oral, Day 21 (repeated doses), N=17", "value": 14.4, "unit": "h"},
      {"measurement": "AUC(0-t)", "setting": "[2]; 95 mg/m2, AUC0-Tlast (median (range)), 95 mg/m^2 oral, Day 1 (single dose), N=6", "value": 2410, "unit": "ng·h/mL"},
      {"measurement": "AUC(0-t)", "setting": "[2]; 95 mg/m2, AUC0-Tlast (median (range)), 95 mg/m^2 oral, Day 21 (repeated doses), N=2", "value": 2190, "unit": "ng·h/mL"},
      {"measurement": "half-life", "setting": "[2]; 95 mg/m2, Half-life (median (range)), 95 mg/m^2 oral, Day 1 (single dose), N=6", "value": 14.6, "unit": "h"},
      {"measurement": "half-life", "setting": "[2]; 95 mg/m2, Half-life (median (range)), 95 mg/m^2 oral, Day 21 (repeated doses), N=2", "value": 11.3, "unit": "h"},
      {"measurement": "dose dependence of mean Cmax and AUC0-Tlast", "setting": "[2]; within 50 and 95 mg/m^2, single and repeated doses", "value": "increased in proportional manner"},
      {"measurement": "association of pharmacokinetic variables with thrombocytopenia or lymphopenia", "setting": "[3]", "value": "No association was found"},
      {"measurement": "Dose limiting toxicities observed", "setting": "[4]", "value": "grade 4 neutropenia and grade 3 thrombocytopenia and dehydration"},
      {"measurement": "adult MTD", "setting": "[5]", "value": 125, "unit": "mg"}
    ]}
  ]
}
